{"source": "PubChem BioAssay AID652203", "about": "(Vanderbilt Specialized Chemistry Center, 2013)", "molecular_target": "Metabotropic glutamate receptor 7 (Rattus norvegicus) (UniProt P35400)", "sequence (P35400 whole entry, looked up)": "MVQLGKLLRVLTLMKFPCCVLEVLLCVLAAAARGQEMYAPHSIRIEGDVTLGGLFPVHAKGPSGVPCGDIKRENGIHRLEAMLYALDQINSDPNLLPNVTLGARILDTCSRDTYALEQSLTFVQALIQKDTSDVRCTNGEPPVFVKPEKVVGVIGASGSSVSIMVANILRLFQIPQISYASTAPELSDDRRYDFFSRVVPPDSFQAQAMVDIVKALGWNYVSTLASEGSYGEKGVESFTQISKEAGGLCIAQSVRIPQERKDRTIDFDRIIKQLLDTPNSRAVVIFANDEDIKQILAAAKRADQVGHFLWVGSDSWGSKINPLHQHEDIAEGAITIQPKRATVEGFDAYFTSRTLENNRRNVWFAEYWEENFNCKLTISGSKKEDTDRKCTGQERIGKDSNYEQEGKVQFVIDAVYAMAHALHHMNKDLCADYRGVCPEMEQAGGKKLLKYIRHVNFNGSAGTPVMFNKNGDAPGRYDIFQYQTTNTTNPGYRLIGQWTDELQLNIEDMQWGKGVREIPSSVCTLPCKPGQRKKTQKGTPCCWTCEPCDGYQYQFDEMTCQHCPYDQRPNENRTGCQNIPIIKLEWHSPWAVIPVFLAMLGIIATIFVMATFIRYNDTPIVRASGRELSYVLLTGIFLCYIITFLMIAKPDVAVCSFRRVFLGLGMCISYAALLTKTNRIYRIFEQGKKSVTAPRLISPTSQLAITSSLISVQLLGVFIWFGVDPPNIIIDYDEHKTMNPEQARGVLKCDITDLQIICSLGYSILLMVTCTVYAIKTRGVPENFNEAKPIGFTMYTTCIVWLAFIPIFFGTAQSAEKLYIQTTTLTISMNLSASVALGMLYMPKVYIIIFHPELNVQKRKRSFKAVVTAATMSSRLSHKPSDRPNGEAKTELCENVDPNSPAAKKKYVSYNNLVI", "assay": "mGlu7 modulation of L-AP4 calcium response, selectivity assay for mGlu5 silent allosteric modulator project, cell-based, rat, TRex293, Galpha15, Fluo4 calcium (AID 652203)", "settings": "rmGlu7+Galpha15 TRex293, L-AP4 calcium Fluo4 fold shift; at 10 µM", "in_short": "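Assay system: TRex293 cells expressing rat mGlu7 plus Galpha15; Technique: Fluo4 calcium fluorescence; Medium: pH 7.4 buffer with probenecid; Timing: compound at 20 s, agonist 60 s later; Doses: single test-compound dose of 10 µM, 1% DMSO final; Evaluation: shift in L-AP4 response caused by compound; Reagent: L-AP4, 3.9 µM–1 mM, 9 concentrations.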", "note": "Calls of active or inactive are those of the source. How the calls were made is not given here."}
{"smiles": "O=C(c1ccc(C#Cc2cccc(F)c2)cn1)N1CC2CC2C1", "note": "(stereo unspecified)", "values": [{"measurement": "fold shift of L-AP4 EC50", "value": "0.696 (inactive)"}]}
